# Screening data deposited in PubChem by Johns Hopkins Ion Channel Center.
# MrgX1 PAM: positive allosteric modulators of MrgX1, primary screen, HEK293 cells, Fluo-4 calcium flux; Mas-related G-protein coupled receptor member X1 (Homo sapiens), Q96LB2; FDSS; stronger effect = higher value; B-score at 10 µM; 310,000 compounds, 0.63% hits; AID 588675, 2011;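 active means plate-corrected calcium response at least 3 library SD above typical, normal starting fluorescence, not activating the receptor alone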;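 further: compound read alongside a low EC10 to EC30 dose of BAM8-22 agonist; peak minus trough fluorescence over baseline measured at the second addition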
# Target sequence (Q96LB2 whole entry, looked up): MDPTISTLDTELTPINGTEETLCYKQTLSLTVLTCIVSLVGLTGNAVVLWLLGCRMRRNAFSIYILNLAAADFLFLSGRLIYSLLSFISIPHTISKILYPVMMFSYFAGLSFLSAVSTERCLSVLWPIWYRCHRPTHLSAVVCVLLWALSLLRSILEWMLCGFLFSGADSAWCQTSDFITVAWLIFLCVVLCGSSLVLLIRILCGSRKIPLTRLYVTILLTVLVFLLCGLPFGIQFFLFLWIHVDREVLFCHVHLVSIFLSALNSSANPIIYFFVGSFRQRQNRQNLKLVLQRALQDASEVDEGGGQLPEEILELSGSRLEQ
# RGS4 inh: RGS4 inhibitors, primary screen, cell-based, HEK293 M3R inducible RGS4, calcium flux; Regulator of G-protein signaling 4 (Homo sapiens), P49798; Fluo-4 calcium flux; stronger effect = higher value; triggered by carbachol at its EC20; B-score at 10 µM; 310,000 compounds, 0.45% hits;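 active means B-score, a plate-corrected calcium signal, over three deviations above library mean, with baseline fluorescence within five deviations of library mean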;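 further: RGS4 expression induced by doxycycline in cells with stable M3 receptor; B-score is computed from the integrated fluorescence ratio over baseline after carbachol; higher B-score means a larger calcium signal and so more RGS4 inhibition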
# Target sequence (P49798 whole entry, looked up): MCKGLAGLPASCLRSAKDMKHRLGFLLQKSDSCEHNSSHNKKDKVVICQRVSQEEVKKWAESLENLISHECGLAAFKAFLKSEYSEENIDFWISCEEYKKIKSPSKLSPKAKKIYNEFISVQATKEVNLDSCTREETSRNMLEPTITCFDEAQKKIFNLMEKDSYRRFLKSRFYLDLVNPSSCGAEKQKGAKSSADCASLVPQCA
# RGS4 act: RGS4 potentiators or activators, primary screen, cell-based, HEK293 M3R inducible RGS4, calcium flux; carbachol calcium flux Fluo4; stronger effect = lower value; B-score at 10 µM; 310,000 compounds, 0.92% hits; AID 463111, 2010;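 active means B-score of the integrated calcium signal more than 4 SD below the library mean, with starting fluorescence not abnormally high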;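 further: negative B-score means reduced calcium response which marks RGS4 activation or potentiation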
#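 Assay system: HEK293 FlpIn-TREx cells, stable M3R, doxycycline-inducible RGS4 / Probe or stimulus: carbachol, ECmax concentration / Times: overnight RGS4 induction, 30 min dye load 37 °C, 20 min compound RT / Signal: kinetic calcium fluorescence imaging with Fluo4-AM dye, 2 µM / Measure: Agonist-evoked peak-minus-minimum fluorescence over baseline, integrated ratio, B score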
# MrgX1 antag: antagonists of human MrgX1 receptor, primary screen, HEK293 cells, Fluo-4 calcium flux; BAM8-22 antagonism; stronger effect = lower value; B-score at 10 µM; AID 588676, 2011; Mas-related G-protein coupled receptor member X1 (Homo sapiens), Q96LB2; 310,000 compounds, 1.3% hits;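 active means calcium-response B-score plate-corrected more than 3 library SD below zero, starting fluorescence within 5 deviations, no agonist response on first addition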;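 further: peak minus trough fluorescence over baseline after final BAM8-22 challenge near maximal dose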
# MrgX1 ag: agonists of human MrgX1 receptor, primary screen, HEK293 cells, Fluo-4 calcium flux. Mas-related G-protein coupled receptor member X1 (Homo sapiens), Q96LB2. Fluo-4 calcium fluorescence, agonist mode; stronger effect = higher value. B-score at 10 µM. 310,000 compounds, 0.44% hits. AID 588627, 2011;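 active means calcium response B-score plate-corrected fluorescence ratio at least 3 library SD, with starting fluorescence B-score inside 5 SD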
#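 Assay system: stable human MrgX1 HEK293 cell line. Quantity: 15,000 cells per well. Schedule: cells plated overnight, dye loaded 0.5 h 37 °C, 0.5 h room temperature. Detection: Fluo-4 NW calcium-flux fluorescence, kinetic read. Read-out basis: peak-minus-minimum fluorescence over baseline, converted to B scores. Control set: positive and negative control wells on each plate.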
# RGS4 activ val: reduced carbachol calcium response, RGS4-induced M3R cells, confirmation, RGS4 activator project, cell-based, HEK293 M3R/RGS4 inducible, calcium flux, duplicate; shares compounds with RGS4 act; carbachol calcium flux Fluo4; inhibition, % at 10 µM; 1,100 compounds, 89% hits; AID 602282, 2012;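 active means inhibition above 3 SD of the buffer control wells, cut at about 41% in these data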;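 further: signal is the integrated peak-minus-minimum Fluo4 fluorescence over baseline ratio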
# M3R Ca counter: counter-screen for RGS4 activators: effect in non-induced cells; shares compounds with RGS4 act; inhibition, % at 10 µM; 1,100 compounds, 82% hits; HEK293 M3R non-induced RGS4, Fluo4 calcium flux; after carbachol challenge at its EC90;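 active means inhibition exceeding 3 SD of buffer-only control wells, cut at about 26% in these data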;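 further: percent drop in integrated peak-minus-baseline over baseline Fluo4 ratio after carbachol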
# * = called active by the depositor; i = inactive; ! = not active in a repeat. Most compounds without a hit are left out; they make up all but 3.5% or so of the library.
SMILES,MrgX1 PAM,RGS4 inh,RGS4 act,MrgX1 antag,MrgX1 ag,others
OC12ONC(c3ccccn3)C1N1CCC2CC1 (stereo unspecified),i,i,i,i,i,
c1ccc(C(OCCN2CCNCC2)c2ccccc2)cc1,i,i,-9.5*,i,i,RGS4 activ val=91.5*;M3R Ca counter=74.3*
O=c1c2ccccc2nc(CNCC2CCCO2)n1-c1ccc(F)cc1 (stereo unspecified),i,i,i,i,i,
CCOC(=O)C1(CCc2ccccc2)CCN(Cc2cccc3cnccc23)CC1,i,i,-10.8*,i,i,RGS4 activ val=89.0*;M3R Ca counter=58.8*
Cc1ccc(C2C(S(C)(=O)=O)=C(O)C(=O)N2c2ccccc2)cc1 (stereo unspecified) (tested in a mixture with another compound),i,i,i,i,i,
CSc1ccc(C(=O)C2CCCN(Cc3cccnc3)C2)cc1 (stereo unspecified),i,i,-8.48*,i,i,RGS4 activ val=68.5*;M3R Ca counter=26.3*
CCCCN1C(=O)NC(=O)C2(Cc3c(nc4c(C)cccn4c3=O)N3CCc4ccccc4C32)C1=O (stereo unspecified),i,i,i,i,i,
CCN(CC)S(=O)(=O)c1cc(NC(=O)C(C)N2CC=C(c3ccccc3)CC2)ccc1C (stereo unspecified),i,i,-7.57*,i,i,RGS4 activ val=79.0*;M3R Ca counter=34.8*
Cc1ccc(-n2c(O)c(C=N)c(=O)n(-c3ccc(C)cc3)c2=O)cc1,i,i,i,i,i,
COc1ccc(NC(=O)c2cn(CCC#N)nc2-c2ccc(OC)c(OC)c2)cc1,i,i,i,i,i,
O=C(c1ccccc1)C(CN1CCCC1)c1ccccc1 (stereo unspecified),i,i,-8.36*,i,i,
Cc1c(CC(=O)N2C[C@H]3C[C@@H](C2)c2cccc(=O)n2C3)c(=O)oc2c(C)c(O)ccc12,i,i,i,i,i,
CN1CCN(C(=O)COc2ccc(S(=O)(=O)NC3CCCCC3)cc2Cl)CC1,i,i,i,i,i,
CN(CC(=O)Nc1ccccc1-c1ccccc1)C1CCCCC1,i,i,-9.56*,i,i,RGS4 activ val=91.5*;M3R Ca counter=55.3*
CC/C(=N\N1CCCCCC1)c1c(O)n(-c2ccc(C)cc2)c(=O)[nH]c1=O,11.3*,i,i,i,i,
CCCCc1nc2ccccc2c(=O)n1-c1ccccc1[N+](=O)[O-],i,i,i,i,i,
C[C@H]1CCC[C@H](O)CCCCCc2cc(O)cc(O)c2C(=O)O1,i,i,i,i,i,
COc1ccc(C(=O)C2CCCN(C3CSCCSC3)C2)c(C)c1 (stereo unspecified),i,i,-8.8*,i,i,RGS4 activ val=86.0*;M3R Ca counter=43.8*
NC(=O)c1cn(C2OC(CO)C(O)C2O)c2ncnc(N)c12 (stereo unspecified),i,i,i,i,i,
COc1cccc(CNC2CN3CCC2CC3)c1OC (stereo unspecified),i,i,-7.73*,i,i,RGS4 activ val=56.0*;M3R Ca counter=25.8*
Cc1cccc(N2C(=O)CC(=O)NC2=O)c1,i,i,i,i,i,
C=Cn1ccnc1P(=S)(c1nccn1C=C)C1CCCCC1,i,i,i,i,i,
O=C(c1cc(-c2ccc(Cl)cc2)n(-c2ccc(Cl)cc2Cl)n1)N1CCOCC1,i,i,i,i,i,
COc1ccc(C(=O)O/N=C(/C(N)=O)P(=O)(OC(C)C)OC(C)C)cc1,i,i,-7.67*,i,i,
NC(=O)c1ccc(N=Nc2c(O)[nH]c(=O)[nH]c2=O)cc1,i,i,i,i,i,
COc1ccc(OCC(=O)N2CCN(CC3CC4C=CC3C4)CC2)cc1 (stereo unspecified),i,i,i,i,i,
